Experimental data published in ChEMBL document CHEMBL1139620, “Synthesis of a small library of diketopiperazines as potential inhibitors of calpain” (Bioorg Med Chem Lett, 2005).
pIC50, pKi: −log10 of the molar value. Where a SMILES comes first, the peptide text is derived from it. [ ]: non-standard residue; d: D form. The star is where a group is joined. ξ: configuration not given here. ξF = NC(Cc1ccccc1)C(=O)O; Cbz = O=C(OCc1ccccc1)*

Assays:
[1] = molecular target: T1, Calpain-1 catalytic subunit (Homo sapiens) (UniProt P07384); test: Percent inhibition of human calpain 1 at 550 uM; Inhibition within […]
T1 sequence (whole entry): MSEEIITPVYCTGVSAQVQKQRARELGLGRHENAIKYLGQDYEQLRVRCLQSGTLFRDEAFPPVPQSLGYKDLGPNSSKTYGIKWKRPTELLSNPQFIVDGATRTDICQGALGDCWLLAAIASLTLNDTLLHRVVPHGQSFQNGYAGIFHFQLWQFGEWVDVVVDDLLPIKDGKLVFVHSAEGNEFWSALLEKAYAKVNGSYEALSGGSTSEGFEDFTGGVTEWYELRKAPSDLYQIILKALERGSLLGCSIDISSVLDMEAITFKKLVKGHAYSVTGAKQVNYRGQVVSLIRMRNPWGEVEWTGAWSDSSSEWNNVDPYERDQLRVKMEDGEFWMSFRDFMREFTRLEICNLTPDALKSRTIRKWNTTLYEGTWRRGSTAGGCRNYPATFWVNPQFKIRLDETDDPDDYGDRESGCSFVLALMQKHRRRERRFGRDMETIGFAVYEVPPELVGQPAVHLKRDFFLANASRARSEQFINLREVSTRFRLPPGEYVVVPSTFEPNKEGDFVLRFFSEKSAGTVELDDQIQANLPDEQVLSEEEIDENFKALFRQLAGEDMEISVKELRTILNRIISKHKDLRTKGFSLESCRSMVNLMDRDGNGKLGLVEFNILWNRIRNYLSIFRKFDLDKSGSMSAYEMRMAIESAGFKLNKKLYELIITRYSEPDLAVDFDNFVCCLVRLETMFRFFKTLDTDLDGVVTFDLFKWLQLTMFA
Outline: (§1)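 Recombinant human calpain I expressed in baculovirus, continuous fluorescence assay with Suc-Leu-Tyr-AMC (8 mM stock) in Tris 50 mM pH 7.3, EDTA 0.5 mM, βME 10 mM. Started with CaCl2 (40 mM stock). Ex 380/em 460 nm, linear for at least 2 min. Percent inhibition is the drop in initial rate against DMSO-only controls at the highest concentration tested. Values are within 10%.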

[2] = Concentration required for inhibition of calpain
Outline: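 Calpain I (recombinant human, baculovirus-expressed) was hydrolysing Suc-Leu-Tyr-AMC in Tris 50 mM pH 7.3 with EDTA 0.5 mM and βME 10 mM, activated by CaCl2 (40 mM stock). Fluorescence was followed continuously at ex 380/em 460 nm. The value is the concentration giving a 50% decrease in initial hydrolysis rate relative to DMSO controls.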

[3] = Binding affinity for rat erythrocyte calpain
[4] = molecular target: T1, Calpain-1 catalytic subunit (Homo sapiens); test: Percent inhibition of human calpain 1 at 120 uM; Inhibition within […]; outline: as §1
[5] = molecular target: T1, Calpain-1 catalytic subunit (Homo sapiens); test: Percent inhibition of human calpain 1 at 280 uM; Inhibition within […]; outline: as §1
[6] = molecular target: T1, Calpain-1 catalytic subunit (Homo sapiens); test: Percent inhibition of human calpain 1 at 97 uM; Inhibition within […]; outline: as §1
[7] = molecular target: T1, Calpain-1 catalytic subunit (Homo sapiens); test: Percent inhibition of human calpain 1 at 110 uM; Inhibition within […]; outline: as §1
[8] = molecular target: T1, Calpain-1 catalytic subunit (Homo sapiens); test: Percent inhibition of human calpain 1 at 580 uM; Inhibition within […]; outline: as §1
[9] = molecular target: T1, Calpain-1 catalytic subunit (Homo sapiens); test: Percent inhibition of human calpain 1 at 100 uM; Inhibition within […]; outline: as §1
[10] = molecular target: T1, Calpain-1 catalytic subunit (Homo sapiens); test: Percent inhibition of human calpain 1 at 610 uM; Inhibition within […]; outline: as §1
[11] = molecular target: T1, Calpain-1 catalytic subunit (Homo sapiens); test: Percent inhibition of recombinant human calpain 1 at highest concentration of 150 uM; Inhibition values are within […]; outline: as §1
[12] = molecular target: T1, Calpain-1 catalytic subunit (Homo sapiens); test: Percent inhibition of human calpain 1 at 170 uM; Inhibition within […]; outline: as §1
[13] = molecular target: T1, Calpain-1 catalytic subunit (Homo sapiens); test: Percent inhibition of human calpain 1 at 190 uM; Inhibition within […]; outline: as §1
[14] = molecular target: T1, Calpain-1 catalytic subunit (Homo sapiens); test: Percent inhibition of human calpain 1 at 90 uM; Inhibition within […]; outline: as §1
[15] = molecular target: T1, Calpain-1 catalytic subunit (Homo sapiens); test: Percent inhibition of human calpain 1 at highest 200 uM; Inhibition within […]; outline: as §1
[16] = molecular target: T1, Calpain-1 catalytic subunit (Homo sapiens); test: Percent inhibition of human calpain 1 at 180 uM; Inhibition within […]; outline: as §1
[17] = molecular target: T1, Calpain-1 catalytic subunit (Homo sapiens); test: Percent inhibition of human calpain 1 at 680 uM; Inhibition within […]; outline: as §1
[18] = molecular target: T1, Calpain-1 catalytic subunit (Homo sapiens); test: Percent inhibition of human calpain 1 at 500 uM; Inhibition within […]; outline: as §1
[19] = molecular target: T1, Calpain-1 catalytic subunit (Homo sapiens); test: Percent inhibition of human calpain 1 at 360 uM; Inhibition within […]; outline: as §1
[20] = molecular target: T1, Calpain-1 catalytic subunit (Homo sapiens); test: Percent inhibition of human calpain 1 at 160 uM; Inhibition within […]; outline: as §1
[21] = molecular target: T1, Calpain-1 catalytic subunit (Homo sapiens); test: Percent inhibition of human calpain 1 at 650 uM; Inhibition within […]; outline: as §1
[22] = molecular target: T1, Calpain-1 catalytic subunit (Homo sapiens); test: Percent inhibition of human calpain 1 at 300 uM; Inhibition within […]; outline: as §1
[23] = molecular target: T1, Calpain-1 catalytic subunit (Homo sapiens); test: Percent inhibition of human calpain 1 at 350 uM; Inhibition within […]; outline: as §1
[24] = molecular target: T1, Calpain-1 catalytic subunit (Homo sapiens); test: Percent inhibition of human calpain 1 at 210 uM; Inhibition within […]; outline: as §1
[25] = molecular target: T1, Calpain-1 catalytic subunit (Homo sapiens); test: Percent inhibition of human calpain 1 at 920 uM; Inhibition within […]; outline: as §1
[26] = molecular target: T1, Calpain-1 catalytic subunit (Homo sapiens); test: Percent inhibition of human calpain 1 at 130 uM; Inhibition within […]; outline: as §1

With `CC(C)c1ncc(Cc2ccccc2)nc1O` the inhibition [1] was 0% and the pIC50 [2] was 5.89.
Molecule `CC(C)[C@H](NC(=O)OCc1ccccc1)C(=O)NC(C=O)Cc1ccccc1` (stereo partly drawn) (Cbz-Val-[ξF]-aldehyde) has a pKi [3] of 8.00.
Work on `O=C(O)/C(S)=C/c1ccc(I)cc1` yielded a pIC50 [2] of 6.40.
For `O=C1N[C@@H](Cc2ccc(O)cc2)C(=O)N[C@H]1COCc1ccccc1`, the inhibition [4] was 0%.
`O=C1N[C@@H](Cc2ccccc2)C(=O)N[C@H]1Cc1ccccc1` gave an inhibition [5] of 0%.
In the case of `O=C1N[C@@H](Cc2ccc(OCc3ccccc3)cc2)C(=O)N[C@H]1Cc1ccc(OCc2ccccc2)cc1`, the inhibition [6] was 50%.
`CC(C)C[C@@H]1NC(=O)[C@H](COCc2ccccc2)NC1=O` showed an inhibition [7] of 0%.
`C[C@H](O)[C@@H]1NC(=O)[C@H](Cc2ccc(O)cc2)NC1=O` showed an inhibition [8] of 0%.
In the case of `O=C1N[C@@H](Cc2c[nH]c3ccccc23)C(=O)N[C@H]1Cc1ccccc1`, the inhibition [9] was 0%.
`COC(=O)C[C@H]1NC(=O)[C@H](Cc2ccccc2)NC1=O` showed an inhibition [10] of 25%.
Work on `COC(=O)C[C@@H]1NC(=O)[C@H](Cc2ccc(OCc3ccccc3)cc2)NC1=O` yielded an inhibition [4] of 0%.
With `COC(=O)C[C@@H]1NC(=O)[C@H](COCc2ccccc2)NC1=O` the inhibition [11] was 0%.
Molecule `Cc1ccc(S(=O)(=O)/N=C(/N)NCCC[C@@H]2NC(=O)[C@H](Cc3ccc(O)cc3)NC2=O)cc1` has an inhibition [12] of 0%.
`CC(C)C[C@@H]1NC(=O)[C@H](Cc2ccc(O)cc2)NC1=O` gave an inhibition [13] of 0%.
Molecule `COC(=O)C[C@@H]1NC(=O)[C@H](Cc2ccc(O)cc2)NC1=O` has an inhibition [14] of 25%.
`O=C1N[C@@H](Cc2c[nH]c3ccccc23)C(=O)N[C@H]1COCc1ccccc1` gave an inhibition [15] of 0%.
Molecule `O=C1N[C@@H](Cc2c[nH]c3ccccc23)C(=O)N[C@H]1Cc1c[nH]c2ccccc12` has an inhibition [16] of 0%.
With `CN1C(=O)[C@H](Cc2ccc(O)cc2)N(C)C(=O)[C@@H]1Cc1ccc(O)cc1` the inhibition [17] was 0% and the pIC50 [2] was 6.10.
Molecule `O=C1N[C@@H](Cc2ccc(O)cc2)C(=O)N[C@H]1Cc1ccc(O)cc1` has an inhibition [18] of 0%.
In the case of `CN1C(=O)[C@H](Cc2ccc(O)cc2)N(C)C(=O)[C@@H]1Cc1ccccc1`, the inhibition [19] was 0%.
With `O=C1N[C@@H](Cc2c[nH]c3ccccc23)C(=O)N[C@H]1Cc1ccc(O)cc1` the inhibition [11] was 0%.
`COC(=O)C[C@@H]1NC(=O)[C@H](Cc2ccccc2)NC1=O` gave an inhibition [20] of 13%.
`O=C1N[C@@H](Cc2ccc(OCc3ccccc3)cc2)C(=O)N[C@H]1Cc1ccccc1` gave an inhibition [21] of 50%.
Molecule `O=C1N[C@@H](Cc2ccc(O)cc2)C(=O)N[C@H]1Cc1ccccc1` has an inhibition [16] of 0%.
`CC(C)[C@@H]1NC(=O)[C@H](Cc2ccc(OCc3ccccc3)cc2)NC1=O` showed an inhibition [15] of 0%.
`CN1C(=O)[C@H](Cc2ccccc2)N(C)C(=O)[C@@H]1Cc1ccccc1` showed an inhibition [22] of 0%.
Work on `Cc1ccc(S(=O)(=O)/N=C(/N)NCCC[C@@H]2NC(=O)[C@H](Cc3ccccc3)NC2=O)cc1` yielded an inhibition [23] of 0%.
Molecule `COC(=O)C[C@H]1NC(=O)[C@H](Cc2ccc(O)cc2)NC1=O` has an inhibition [24] of 0%.
`C[C@H](O)[C@@H]1NC(=O)[C@H](Cc2ccccc2)NC1=O` gave an inhibition [13] of 30%.
Work on `CN1C(=O)[C@H](Cc2ccc(OCc3ccccc3)cc2)N(C)C(=O)[C@@H]1Cc1ccc(OCc2ccccc2)cc1` yielded an inhibition [23] of 50%.
In the case of `O=C1N[C@@H](Cc2ccccc2)C(=O)N[C@H]1COCc1ccccc1`, the inhibition [22] was 0%.
`CC(C)C[C@@H]1NC(=O)[C@H](Cc2c[nH]c3ccccc23)NC1=O` showed an inhibition [25] of 0%.
For `COc1c([C@@H](O)CC(C)C)ccc2c1C(=O)OCc1cc(C)cc(O)c1O2` [PENICILLIDE], the pIC50 [2] was 5.15.
Molecule `CC(C)C[C@@H]1NC(=O)[C@H](Cc2ccccc2)NC1=O` has an inhibition [26] of 0%.
